Compound activity as filed in PubChem BioAssay.
Efflux pump mplx = blocks antifungal efflux pumps in multiplex yeast assay; inhibition, % at 10 µM; actives 0.44% (n = 330,000); S. cerevisiae Candida pump triplex, Nile Red efflux;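 active = plate passing quality check with inhibition over a set limit, or well fluorescence over plate mean plus 4 SD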;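 note: Nile Red retained in pooled yeast measured as flow cytometry median fluorescence; 0% = buffer negative control and 100% = Enniatin B positive control; higher means more Nile Red kept so more efflux inhibition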
TAG inh = inhibitors of triacylglycerol accumulation. AID 651582. actives 0.66% (n = 230,000). inhibition, % at 12.5 µM. H9c2 cells, Nile Red lipid (TAG) fluorescence; cells loaded with 200 µM oleic acid;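 active = pattern-corrected inhibition of lipid staining of at least 50% with the nuclear-stain viability signal not falling by more than 50%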;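 note: 0% = DMSO wells and 100% = triacsin C control wells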
SMARCA2 act = SMARCA2 function activation, primary screen. MG213 cells, MMTV-luciferase reporter, dexamethasone, overnight. activation, % at 9.1 µM. actives 1% (n = 370,000). AID 652017; in the data active = activation above about 7.8%;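 note: 0% = vehicle wells and 100% = reference activator wells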
TbMetRS inhib = Trypanosoma brucei MetRS inhibition; inhibition, % at 11.9 µM; actives 0.4% (n = 360,000); purified T. brucei MetRS, ATP depletion, Kinase-Glo luminescence; AID 624268;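 active = inhibition above a per-plate cutoff of the control wells' mean inhibition plus 3 SD, cut at about 5.5% in these data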;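 note: 0% = DMSO wells median and 100% = median of wells with control inhibitor compound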
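assay system = parasite MetRS enzyme | timing = 15 min preincubation, 2 h reaction, all 25 °C | evaluation = percent inhibition relative to median high and low control wells | medium = HEPES buffer containing pyrophosphatase, BSA, spermine, DTT | compound = single dose, 11.9 µM final nominal, 0.9% final DMSO | detection = Kinase-Glo luminescence, ATP depletion format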
AHR activator = activates the human aryl hydrocarbon receptor; P35869; AHR-responsive luciferase reporter cells, luminescence; activation, % at 5 µM; actives 2.5% (n = 320,000); in the data active = activation above about 47%;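 note: 0% = vehicle wells and 100% = reference agonist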
Target sequence (P35869 whole entry, looked up): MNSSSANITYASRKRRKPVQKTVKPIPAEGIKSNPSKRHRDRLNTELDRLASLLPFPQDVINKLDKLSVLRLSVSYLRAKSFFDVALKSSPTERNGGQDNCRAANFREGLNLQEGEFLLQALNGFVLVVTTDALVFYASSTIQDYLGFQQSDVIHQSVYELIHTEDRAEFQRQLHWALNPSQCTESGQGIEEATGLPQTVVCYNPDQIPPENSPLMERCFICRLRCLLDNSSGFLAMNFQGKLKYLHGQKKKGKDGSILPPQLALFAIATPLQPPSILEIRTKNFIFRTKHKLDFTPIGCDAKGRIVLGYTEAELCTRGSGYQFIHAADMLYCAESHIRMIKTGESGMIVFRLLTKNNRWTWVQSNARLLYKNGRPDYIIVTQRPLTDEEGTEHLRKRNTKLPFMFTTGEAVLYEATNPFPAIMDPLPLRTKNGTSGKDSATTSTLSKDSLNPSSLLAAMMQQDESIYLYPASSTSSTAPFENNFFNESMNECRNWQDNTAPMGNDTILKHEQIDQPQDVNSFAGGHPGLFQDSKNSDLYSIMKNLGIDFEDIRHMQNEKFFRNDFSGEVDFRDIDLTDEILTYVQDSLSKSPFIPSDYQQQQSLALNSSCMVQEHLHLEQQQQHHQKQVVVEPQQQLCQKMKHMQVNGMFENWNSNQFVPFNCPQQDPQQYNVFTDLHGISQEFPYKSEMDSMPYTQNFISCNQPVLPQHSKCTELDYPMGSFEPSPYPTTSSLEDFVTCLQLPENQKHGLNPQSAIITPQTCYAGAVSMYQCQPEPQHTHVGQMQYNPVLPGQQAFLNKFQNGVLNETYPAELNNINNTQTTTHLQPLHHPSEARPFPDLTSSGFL
AHR act cf = confirmation of human aryl hydrocarbon receptor activators | activation, % at 9 µM | human cells, AHR-responsive luciferase reporter, luminescence | shares compounds with AHR activator | actives 87% (n = 2,300); in the data active = activation above about 49%;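 note: HepG2 hepatoma cells carrying a DRE-driven firefly luciferase reporter; 0% = vehicle wells and 100% = reference agonist wells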
PXR act counter = counter-screen for AHR activators: human PXR activators. activation, % at 11.6 µM. cell-based PXR reporter, luciferase luminescence. AID 434939. actives 88% (n = 2,300). shares compounds with AHR activator; in the data active = activation above about 11%;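 note: human hepatoma DPX-2 cells expressing full-length human PXR; 0% = DMSO and 100% = reference agonist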
Active calls of the source: *; nt = no result given. Shown are actives, neighbours in structure and some others; about 4.1% of the full set was active somewhere.

SMILES	Efflux pump mplx	TAG inh	SMARCA2 act	TbMetRS inhib	AHR activator	AHR act cf	PXR act counter
Cc1cc(NC(=O)NC(=O)c2cccc(OC(F)(F)C(F)F)c2)n[nH]1	0	-4	2	0	157*	104*	17*
CCOc1ccc(N=C2SC(C(=O)Nc3ccccc3C#N)C(N)=C2C(=O)Nc2ccc(Cl)cc2)cc1 (stereo unspecified)	0	nt	0	1	86*	71*	5
N#Cc1nc(-c2ccccc2)oc1NCCCn1ccnc1	0	6	1	0	99*	104*	28*
Cc1sc(NC(=O)C2CSC3(C)CCC(=O)N23)nc1-c1ccc(F)cc1 (stereo unspecified)	0	30	0	0	151*	101*	151*
CC(NCc1ccco1)C(=O)N1CCCC1 (stereo unspecified)	nt	nt	-6	nt	nt	nt	nt
CC(=O)C1=C(O)C(=O)N(c2nccs2)C1c1ccc(Br)cc1 (stereo unspecified)	0	nt	0	0	171*	43	9
CCOc1ccccc1Nc1ncnc2ccccc12	0	-4	1	-1	10	nt	nt
CC(C)/C=N/Nc1nc(-c2ccc(Br)cc2)cs1	0	nt	1	0	141*	16	18*
CCCCCC(=O)Nc1nc(C)c(-c2csc(Nc3cc(Cl)ccc3C)n2)s1	0	nt	1	0	109*	75*	27*
OC1(C#Cc2c(-c3ccsc3)oc3ccc(N4CCOCC4)cc23)CCCCC1	0	2	-1	0	111*	120*	80*
Cc1ccc(C(=O)NCCNc2nc3cc(C)c(C)cc3cc2C)cc1	0	nt	-5	0	82*	77*	28*
O=C(Nc1cccc(Br)c1)OC1CC2CC1[C@H]1CCCCN1C2 (stereo partly specified)	nt	nt	-3	nt	nt	nt	nt
CCOC(=O)[C@@]12CCCC3=C1N(CCC3)C(=O)[C@H]2CC(=O)NCc1cccc2ccccc12	nt	nt	-2	nt	nt	nt	nt
CCOC(=O)c1sc(N/N=C/c2ccc(N(C)C)cc2)nc1C	0	16	-2	-1	130*	86*	11*
COC(=O)[C@@H]1N=C(c2ccc(OC)cc2)O[C@]12C(=O)N(Cc1cn(Cc3ccccc3)nn1)c1cccc(Cl)c12	nt	nt	-4	nt	nt	nt	nt
Nn1c(SCc2cccc3ccccc23)nnc1-c1n[nH]c2c1CCC2	nt	nt	1	nt	nt	nt	nt
CCN(C(=O)C1CCCN1S(=O)(=O)c1cccnc1)c1ccccc1 (stereo unspecified)	nt	nt	-4	nt	nt	nt	nt
COc1ccc2c(C)nc(Nc3nc(C)cc(C)n3)nc2c1	0	-10	-2	0	109*	101*	21*
COC(=O)c1cc(S(=O)(=O)N2CCN(c3ccccc3Cl)CC2)cn1C	nt	nt	-6	nt	nt	nt	nt
C=CCOn1c(C)c(C(C)=O)c2c3no[n+]([O-])c3ccc21	0	5	2	0	111*	78*	85*
COc1cc(NC(=O)C/C(C)=N/NC(=O)c2ccccn2)c(OC)cc1Cl	0	nt	3	0	114*	70*	14*
CCN(Cc1ccccc1)c1ccc(/C=C(\C#N)c2ccccn2)cc1	-1	nt	0	-1	86*	70*	44*
O=C1NC(c2ccc(Cl)cc2)Nc2ccccc21 (stereo unspecified)	0	9	-1	0	80*	115*	25*
CC(C)C[C@H](NC(=O)c1ccc(Cl)c(Cl)c1)C(=O)N1CCC[C@H]1C(=O)NCc1ccccc1	nt	nt	0	nt	nt	nt	nt
Cc1nc(NCCCn2ccnc2)c2oc3ccccc3c2n1	0	nt	1	0	79*	110*	23*
SMILES	Efflux pump mplx	TAG inh	SMARCA2 act	TbMetRS inhib	AHR activator	AHR act cf	PXR act counter
Cc1cccc(NC(=S)NNC(=O)c2csc3c2CCCC3)c1	0	nt	4	-1	42	nt	nt
O=C(NCc1ccc2c(c1)OCO2)c1ccc(N2CCCCCC2)c([N+](=O)[O-])c1	0	-19	-2	0	9	nt	nt
Cc1cc2nn(-c3cccc4ccccc34)nc2cc1N	0	28	1	0	82*	110*	21*
C=CCn1c(O)c(N=NC(=S)Nc2ccccc2F)c2ccccc21	0	14	1	0	137*	83*	79*
C=CCCC(=O)Nc1nc(C)c(-c2csc(Nc3ccc(Cl)cc3Cl)n2)s1	0	41	3	1	102*	73*	25*
Cc1cc(NC(=O)CSc2nnnn2-c2ccccc2)no1	0	-8	-1	0	3	nt	nt
Cc1nc(C)c(C(=O)N/N=C/c2cn(C)c3ccccc23)s1	0	30	-4	0	97*	63*	23*
COC(=O)[C@H](CC(C)C)N(CCCc1cn(Cc2ccc(C)cc2)nn1)S(=O)(=O)c1ccccc1Br	nt	nt	-2	nt	nt	nt	nt
CC(C)C[C@H]1COc2cc(F)ccc2S(=O)(=O)N1C	nt	nt	-2	nt	nt	nt	nt
COc1cccc(-c2c(-c3cc(OC)cc(OC)c3)n(C)c3ccc(-c4ccc(OC)nc4)cc23)c1	0	3	2	0	2	nt	nt
O=C(Nc1cccc(-c2nc3cc(Cl)ccc3o2)c1)C1CCCO1 (stereo unspecified)	0	nt	-1	0	118*	126*	nt
Cc1cc(Br)cc(C)c1OCC(=O)NNC(=O)CCC(=O)NCc1ccccc1	0	10	0	-1	0	nt	nt
C=CCn1c(NC(=O)c2ccc(C)cc2)nc2ccccc21	0	nt	0	0	99*	93*	29*
CCCC(C)C(=O)Nc1nc(C)c(-c2csc(Nc3cc(Cl)ccc3C)n2)s1 (stereo unspecified)	0	-2	0	0	41	nt	nt
O=C(N[C@H](Cc1ccccc1)C(=O)NCc1ccc(OC(F)(F)F)cc1)[C@H]1O[C@@H](n2ccc(=O)[nH]c2=O)[C@H](O)[C@@H]1O	nt	nt	-3	nt	nt	nt	nt
O=C(O)c1cccc(NC(=O)c2ccccc2NC(=O)c2ccco2)c1	0	nt	0	0	0	nt	nt
O=C(NN=C1CCCCCC1)c1c[nH]c2ccccc12	0	nt	1	1	91*	7	6
CC(OC(=O)c1cc(O)c2ccccc2c1O)C(=O)Nc1ccc(C(N)=O)cc1 (stereo unspecified)	0	-24	-3	0	103*	78*	19*
CCc1ccc(N=Nc2ccc(O)c3[nH]cnc23)cc1	0	-21	4	0	101*	93*	11*
C[C@H](NC(=O)c1cc2cc(Cl)ccc2n1C)C(=O)N1CCC(C(=O)O)CC1	0	nt	3	-2	nt	nt	nt
Cc1occc1-c1nc(-c2ccccn2)no1	0	-6	2	-1	6	nt	nt
N#Cc1c(-c2cccs2)cc(-c2ccccn2)nc1N	0	-4	4	-1	80*	98*	23*
CN1CCN(c2ccc(Cl)cc2NC(=O)C2COc3ccccc3O2)CC1 (stereo unspecified)	0	-8	1	0	108*	90*	30*
C#CCn1cc(/C=N/NC(=O)COc2cccc3cccnc23)c2ccccc21	0	nt	-1	0	103*	63*	nt
N#CCCCc1cn(-c2ccc(-c3noc4c3C(=O)N(CC(=O)N3CCOCC3)CC4)cc2)nn1	nt	nt	-3	nt	nt	nt	nt
